Measurements reported in paper PMC4966677 (ACS infectious diseases, 2015).
Where “and” joins values, the source holds several entries; their conditions need not be identical. Identical values can stand only once.

Columns and labels:
Mtb-infected macrophages = assay: Growth inhibition of Mtb in IFN-γ-activated J774 macrophages; type: cell-based, Mycobacterium tuberculosis; settings: read-out: In vitro anti-Mtb activity, Mtb-infected macrophages (IC90); IC90 in macrophages activated with γ-interferon
mPTPA = mPTPA (Mycobacterium tuberculosis, UniProt P9WIA1)
[1] = test system: Human PTP panel: PTP1B, TC-PTP, SHP1, SHP2, FAp1, Lyp, Meg2, HePTP, laforin, VHX, VHR, LMWPTP, Cdc14A, PTPα, LAR, CD45, PTPRG; assay: Human PTP panel selectivity, pNPP assay; type: biochemical
Summary of the method: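 Each PTP expressed in and purified from E. coli, used at 5 nM final. The reaction is started by adding enzyme to pNPP, set at that PTP's Km, plus varying test compound concentrations. It is stopped after 15 min with 5N NaOH. p-Nitrophenol is read at 405 nm, corrected with a no-enzyme control. IC50 is fit to AI/A0 = IC50/(IC50+[I]).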

[2] = Oral pharmacokinetics in guinea pig plasma; type: in vivo; settings: for AUCALL / CMAX / Clearance / Half-life / TMAX / VD (Volume of distribution): oral; for Oral bioavailability (in words): guinea pigs, oral dosing
[3] = Tolerability in guinea pigs during the efficacy study; type: in vivo, guinea pig; settings: L01-Z08 20 mg/kg and L335-M34 50 mg/kg once daily alone or in combination for 6 weeks
M. tuberculosis Erdman = assay: Microplate Alamar Blue assay; type: cell-based, Mycobacterium tuberculosis; settings: Minimum Inhibitory Concentration, strain Erdman
Mtb H37Rv = assay: Chronic TB infection model in guinea pigs, lung CFU; type: in vivo; settings: added to the standard regimen HRZ, guinea pig lungs, after 6 weeks of treatment
mPTPB = mPTPB (Mycobacterium tuberculosis, UniProt I6WXK4)
M. tuberculosis H37Rv = assay: Microplate Alamar Blue assay; type: cell-based, Mycobacterium tuberculosis; settings: for In vitro anti-Mtb activity MABA-MIC H37Rv: Minimum Inhibitory Concentration, strain H37Rv; for Activity in standard MIC assay (in words): strain not given
[4] = guinea pig, Co-admin: L335M34 50 mg/kg and L01Z08 20 mg/kg together
[5] = guinea pig, Single (given alone), L335M34 50 mg/kg, L01Z08 20 mg/kg

mPTPB, sequence (I6WXK4 whole entry, looked up): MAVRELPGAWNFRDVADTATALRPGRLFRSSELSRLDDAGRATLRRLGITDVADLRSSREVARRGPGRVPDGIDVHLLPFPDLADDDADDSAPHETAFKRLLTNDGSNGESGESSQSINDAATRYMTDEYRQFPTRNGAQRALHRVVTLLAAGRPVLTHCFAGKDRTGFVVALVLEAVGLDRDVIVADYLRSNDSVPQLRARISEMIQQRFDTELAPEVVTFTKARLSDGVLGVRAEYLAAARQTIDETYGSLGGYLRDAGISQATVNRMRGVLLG
mPTPA, sequence (P9WIA1 whole entry): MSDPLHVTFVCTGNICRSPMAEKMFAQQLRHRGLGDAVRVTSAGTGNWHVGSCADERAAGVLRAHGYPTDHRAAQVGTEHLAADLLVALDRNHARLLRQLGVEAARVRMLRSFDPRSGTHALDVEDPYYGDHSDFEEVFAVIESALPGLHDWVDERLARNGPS

Which IC90 (Mtb-infected macrophages) does the source give for Cc1c(Br)cc(NC(=O)CS(=O)(=O)O)cc1Br [Compound L335-M34] here?
The IC90 was 1380 nM.

What about the “Mode of mPTPA inhibition” value (mPTPA) of the same molecule?
Its value is “reversible and competitive inhibitor”.

What about the IC50 (mPTPA; read-out: Biochemical potency against target (IC50, nM) mPTPA, pH 7) of the same molecule?
The IC50 was 160 nM.

What about the Ki (mPTPA; read-out: Ki for mPTPA) of the same molecule?
Its Ki is 56 ± 2 nM.

What about the “Activity against a panel of human PTPs” value ([1]; at concentrations below 3 μM) of the same molecule?
Its value is “no significant activity”.

What about the “Fold selectivity vs. PTP panel” value ([1]; panel of 17 human PTPs) of the same molecule?
The value was greater than 20 fold.

What about the AUCALL [2, 4] of the same molecule?
Its AUCALL is 52752.61 ng·h/mL.

And the CMAX [2, 4]?
The CMAX was 7064.956 ng/mL.

And the Clearance [2, 4]?
The Clearance was 15.8339 mL/min/kg.

What about the Half-life [2, 4] of the same molecule?
Its Half-life is 4.16 h.

What about the TMAX [2, 4] of the same molecule?
Its TMAX is 2.5 h.

What about the “VD (Volume of distribution)” value [2, 4] of the same molecule?
The value was 5702.19.

And the AUCALL [2, 5]?
Its AUCALL is 54406.61 ng·h/mL.

And the CMAX [2, 5]?
The CMAX was 5142.47 ng/mL.

And the Clearance [2, 5]?
Its Clearance is 15.291 mL/min/kg.

What about the Half-life [2, 5] of the same molecule?
Its Half-life is 5.197 h.

What about the TMAX [2, 5] of the same molecule?
The TMAX was 2.5 h.

And the “VD (Volume of distribution)” value [2, 5]?
The value was 6878.467.

And the “Time plasma concentration stays 10-fold in excess of biochemical IC50” value ([2]; guinea pig, single oral dose, L335-M34 50 mg/kg, L01-Z08 20 mg/kg)?
Its value is 12–14 hours and 12–24 hours.

What about the “Oral bioavailability (in words)” value [2] of the same molecule?
Its value is “good oral bioavailability”.

What about the Signs of toxicity [3] of the same molecule?
The Signs of toxicity was “no overt signs of toxicity”.

What about the “In vitro anti-Mtb activity MABA-MIC Erdman” value (M. tuberculosis Erdman) of the same molecule?
The value was >10 >10 uM.

And the “Further reduction of mean lung CFU relative to HRZ” value (Mtb H37Rv)?
Its value is 0.17 log10.

What about the “Activity against mPTPB” value (mPTPB) of the same molecule?
The value was “no significant activity”.

And the “Fold selectivity vs. mPTPA/B (mPTPA inhibitor over mPTPB)” value (mPTPB)?
The value was greater than 20 fold.

What about the IC50 (mPTPB; read-out: Biochemical potency against target (IC50, nM) mPTPB, pH 7) of the same molecule?
Its IC50 is greater than 3200 nM.

And the “In vitro anti-Mtb activity MABA-MIC H37Rv” value (M. tuberculosis H37Rv)?
Its value is >10 >10 uM.

What about the “Activity in standard MIC assay (in words)” value (M. tuberculosis H37Rv) of the same molecule?
The value was “devoid of activity”.

With O=C(O)c1cc2c(C#Cc3cccc(C(F)(F)F)c3)c(-c3ccccc3)oc2cc1O [Compound L01-Z08] as the molecule, how does the IC90 (Mtb-infected macrophages) read?
Its IC90 is less than 5000 nM.

And the AUCALL [2, 4]?
The AUCALL was 28161.76 ng·h/mL.

And the CMAX [2, 4]?
Its CMAX is 3059.668 ng/mL.

And the Clearance [2, 4]?
Its Clearance is 11.6927 mL/min/kg.

And the Half-life [2, 4]?
Its Half-life is 6.141 h.

And the TMAX [2, 4]?
The TMAX was 1.587 h.

And the “VD (Volume of distribution)” value [2, 4]?
Its value is 6215.132.

And the AUCALL [2, 5]?
Its AUCALL is 13166.89 ng·h/mL.

What about the CMAX [2, 5] of the same molecule?
The CMAX was 1870.43 ng/mL.

And the Clearance [2, 5]?
The Clearance was 25.3079 mL/min/kg.

What about the Half-life [2, 5] of the same molecule?
The Half-life was 5.512 h.

What about the TMAX [2, 5] of the same molecule?
Its TMAX is 1.587 h.

And the “VD (Volume of distribution)” value [2, 5]?
Its value is 12074.939.

And the “Oral bioavailability (in words)” value [2]?
The value was “good oral bioavailability”.

What about the Signs of toxicity [3] of the same molecule?
Its Signs of toxicity is “no overt signs of toxicity”.

What about the “In vitro anti-Mtb activity MABA-MIC Erdman” value (M. tuberculosis Erdman) of the same molecule?
Its value is >10 >10 uM.

And the “In vitro anti-Mtb activity MABA-MIC H37Rv” value (M. tuberculosis H37Rv)?
Its value is >10 >10 uM.

And the “Activity in standard MIC assay (in words)” value (M. tuberculosis H37Rv)?
Its value is “inactive”.
